This is a sample that favours compounds with a hit; in the whole collection about 1.2% have one here.
TRPML3 agonist = activates the human TRPML3 channel | Q8TDD5 | HEK293 TRPML3-YFP, Fluo-8 calcium fluorescence; 100% = the carbachol control signal | activation, % at 3 µM | 220,000 tested, 0.29% active | AID 1448;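 active = activation above its plate's cutoff, the mean activation of the plate's test wells plus 3 SD, cut at about 12% in these data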;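 note: 0% = DMSO only wells and 100% = carbachol wells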
Target sequence (Q8TDD5 whole entry, looked up): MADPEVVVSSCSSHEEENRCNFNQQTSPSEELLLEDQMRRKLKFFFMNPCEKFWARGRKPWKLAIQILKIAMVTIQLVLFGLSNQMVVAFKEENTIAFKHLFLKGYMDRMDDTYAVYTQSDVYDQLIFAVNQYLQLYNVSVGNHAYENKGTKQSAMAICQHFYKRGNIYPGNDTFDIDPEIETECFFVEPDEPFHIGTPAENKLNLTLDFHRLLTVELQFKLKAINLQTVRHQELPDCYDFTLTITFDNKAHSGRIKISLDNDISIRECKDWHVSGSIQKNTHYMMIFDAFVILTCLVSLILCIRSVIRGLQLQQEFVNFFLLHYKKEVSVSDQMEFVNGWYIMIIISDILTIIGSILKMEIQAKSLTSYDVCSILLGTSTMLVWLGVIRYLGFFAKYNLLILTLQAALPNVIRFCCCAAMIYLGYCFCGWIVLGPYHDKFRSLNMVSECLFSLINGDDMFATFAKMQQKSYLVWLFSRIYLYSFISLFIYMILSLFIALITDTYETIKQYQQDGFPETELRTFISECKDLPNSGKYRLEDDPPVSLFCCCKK
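Material: HEK293 cells stably carrying human TRPML3-YFP; compound dosing: single dose, 3 µM final nominal compound, 0.3% DMSO final; incubation: 1-h 37 °C dye load, 5-s basal, 120-s post-compound reads; technique: Fluo-8 intracellular calcium fluorescence, excitation 470-495 nm, emission 515-575 nm; read-out basis: percent activation from peak-to-basal fluorescence ratio, scaled between DMSO and carbachol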
CHO-K1 Ca PAM = counter-screen for M1 PAMs: effect in parental CHO-K1 cells; 360,000 tested, 0.02% active; ATP EC20, Fluo-8 calcium fluorescence; 0% at ATP EC20, 100% at ATP max; activation, % at 3 µM;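 active = activation above the run cutoff, the mean activation of all test compounds plus 3 SD, cut at about 40% in these data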;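 note: peak over basal fluorescence ratio in a 140 s read after ATP addition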
CHO-K1 Ca antag = counter-screen for M1 antagonists: effect in parental CHO-K1 cells; ATP-induced calcium, Fluo-8 fluorescence; inhibition, % at 3 µM; 360,000 tested, 0.6% active; AID 602250;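 active = inhibition above a per-plate cutoff, the plate's mean sample inhibition plus 3 SD, cut at about 24% in these data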;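 note: 0% = DMSO plus EC80 ATP and 100% = DMSO alone without ATP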
TRPN1 ag = activates the zebrafish TRPN1 channel. HEK293 zebrafish TRPN1-YFP, Fluo-8 calcium fluorescence; 100% = response to 87 µM carbachol. activation, % at 3 µM. 220,000 tested, 0.18% active;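 active = activation above its plate's cutoff, the mean activation of test wells on that plate plus 3 SD, cut at about 19% in these data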;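 note: 0% = DMSO alone and 100% = 87 µM carbachol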
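System: zebrafish TRPN1-YFP in HEK293 cells / Dosing: 3 µM single point / Timing: dye loading 1 h at 37 °C, then 30 min room temperature / Signal: Fluo-8 calcium fluorescence, excitation 470-495 nm, emission 515-575 nm / Read-out basis: percent activation from peak over basal fluorescence ratio, control-normalized / Control set: high carbachol 87 µM, low DMSO alone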
CHO-K1 Ca ag = counter-screen for M1 agonists: effect in parental CHO-K1 cells; 360,000 tested, 0.48% active; Fluo-8 calcium fluorescence; scaled to maximal ATP response, vehicle zero; activation, % at 3 µM; in the data active = activation above about 15%;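 note: untransfected CHO-K1 host cells lacking M1 receptor as counterscreen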
TRPN1 counter = zebrafish TRPN1 agonism as TRPML3 agonist counter-screen | shares compounds with TRPML3 agonist | HEK293 zebrafish TRPN1-YFP, Fluo-8 calcium fluorescence; scaled: carbachol wells 100%, DMSO wells 0% | activation, % at 3 µM | 310 tested, 10% active | AID 1525;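 active = mean activation over replicates above a set limit taken from the earlier TRPN1 channel primary screen, cut at about 19% in these data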;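 note: 100% = carbachol and 0% = 0.3% DMSO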
TRPML3 ag conf = human TRPML3 agonism, confirmation; activation, % at 3 µM; 310 tested, 80% active; HEK293 TRPML3-YFP, Fluo-8 calcium fluorescence; 100% set by carbachol, 0% by DMSO; shares compounds with TRPML3 agonist;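 active = activation above a set limit derived from the earlier primary screen, cut at about 12% in these data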
Starred values were filed as active, the others as inactive; x = no result given.

SMILES	TRPML3 agonist	CHO-K1 Ca PAM	CHO-K1 Ca antag	TRPN1 ag	CHO-K1 Ca ag	TRPN1 counter	TRPML3 ag conf
CC1CCN(S(=O)(=O)c2ccc3c(c2)C(Cl)(Cl)C(=O)N3)CC1	x	6	5	x	0	x	x
O=C(Nc1ccc2nc([C@@H]3O[C@H](CO)[C@@H](O)[C@H](O)[C@H]3O)[nH]c2c1)NC(c1ccccc1)c1ccccc1	x	-7	2	x	0	x	x
Cc1ccc(S(=O)(=O)n2nccc2-c2c(-c3ccc(Cl)cc3)noc2C)cc1	82*	2	-3	1	0	0	106*
COc1ccc2cc(S(=O)(=O)NCCCN3CCOCC3)ccc2c1	1	16	0	2	1	x	x
CC(C)(C)C(=O)N1CCN(c2ccnc3cc(Cl)ccc23)CC1	x	-24	6	x	1	x	x
COc1ccccc1-c1ncn(Cc2cccc(-c3ccccc3)c2)c1CC(C)C	x	1	-11	x	1	x	x
COC(=O)c1ccc(/C=C(\C#N)c2nc3ccccc3s2)cc1	14*	9	6	14	1	1	1
Cn1c(NCCc2ccncc2)nc2cc(-c3cccc(C(F)(F)F)c3)sc2c1=O	x	13	-13	x	0	x	x
COc1cccc(CN(Cc2ccco2)C(c2ccc(F)cc2)c2nnnn2C(C)(C)C)c1 (centres undefined)	25*	-1	7	0	0	6	26*
CC(C)[C@H](NS(=O)(=O)c1ccc2c(c1)OCCO2)C(=O)OCC(=O)Nc1cccc(Cl)c1Cl	20*	10	-6	0	4	1	33*
COc1ccc(S(=O)(=O)N2CCOCC2)cc1Br	1	18	-8	0	4	x	x
Cc1ccc(S(=O)(=O)Nc2ccccc2-c2ccccc2)cc1	91*	-17	-8	-1	0	-1	97*
CCOC(=O)c1cc2ccccc2n1C1CCN(C)CC1	x	15	0	x	3	x	x
S=C1CCC(c2ccc(Cl)cc2)=NN1c1ccccc1	16*	6	-8	-2	2	-2	9
Cc1ccc(C(=O)N/C(=C\c2cccnc2)C(=O)N2CCCC2)cc1	x	5	-7	x	0	x	x
Cc1cc(C(C)c2ccccc2)c(O)c(CN2CCOCC2)c1C (centres undefined)	16*	3	-11	0	0	-2	33*
COC(=O)c1c(NC(=O)COC(=O)[C@@H](NS(=O)(=O)c2ccc(C)cc2)C(C)C)sc2c1CCC2	29*	23	-9	0	2	-1	50*
O=c1c(Cl)c(Cl)cnn1Cc1nnc(-c2ccccc2Br)o1	18*	-7	95*	7	71*	15	37*
CCOc1ccc(S(=O)(=O)NC(C)(C)C)cc1-c1nc2c(C(C)(C)C)nn(C)c2c(=O)[nH]1	24*	4	-2	-1	4	2	147*
Cc1ccc(S(=O)(=O)N(C)c2ccc(C)c([N+](=O)[O-])c2)cc1	69*	0	1	-2	0	-1	72*
CCN(CC)C(=S)SCC(=O)NC12CC3CC(CC(C3)C1)C2	12*	21	-12	0	2	0	28*
COc1ccc(Cl)cc1C(=O)CSc1nnnn1C1CCCCC1	5	5	-1	-1	0	x	x
CC1(C(=O)Nc2ccccc2)CCN1C(=O)CCc1ccc(Cl)cc1Cl (centres undefined)	x	5	2	x	0	x	x
COc1ccc(CC(N)c2csc(NC(=O)C(c3ccccc3)c3ccccc3)n2)cc1 (centres undefined)	x	14	2	x	4	x	x
Cc1nnc(-c2ccccc2)c(=O)n1/N=C/c1c(O)ccc2ccccc12	13*	-9	23	15	5	2	1
SMILES	TRPML3 agonist	CHO-K1 Ca PAM	CHO-K1 Ca antag	TRPN1 ag	CHO-K1 Ca ag	TRPN1 counter	TRPML3 ag conf
O=C(COC(=O)c1ccccc1)Nc1cccc(S(=O)(=O)NC2=NCCCCC2)c1	0	20	-9	0	0	x	x
CCOc1nc(Nc2ccc(Cl)cc2)nc(OCC)n1	x	4	-11	x	0	x	x
CN(c1ccc(OCc2nnc(-c3ccccc3)o2)cc1)S(=O)(=O)c1ccccc1	40*	18	-8	1	5	2	37*
Cc1cccc(CSCCNC(=O)c2ccc(N(C)S(=O)(=O)c3ccccc3)cc2)c1	1	19	4	-1	5	x	x
Cc1cccc(C)c1-n1nnnc1S(=O)(=O)Cc1ccccc1Cl	26*	-6	6	1	0	0	14*
Cc1ccccc1N1CCN(S(=O)(=O)c2ccccc2)CC1	65*	14	-6	-1	0	-2	36*
Cc1nccn1-c1ccc(NC(=O)[C@H]2O[C@@H](n3ccc(N)nc3=O)[C@H](O)[C@@H]2O)cc1	x	13	-16	x	1	x	x
CCOC(=O)N1CCC(NC(=O)C2CCCN(S(C)(=O)=O)C2)CC1 (centres undefined)	0	9	-20	1	0	x	x
COc1cc(C(=O)NNC(=S)NC(=O)c2ccc(Cl)cc2)cc(OC)c1OC	13*	-10	-1	6	10	44*	36*
COc1ccc(OC)c(N(CC(=O)N2CCCCC2)S(=O)(=O)c2ccc(OC)c(OC)c2)c1	88*	-3	16	0	0	2	105*
O=S(=O)(c1ccccc1)C1(S(=O)(=O)c2ccccc2)CCCC1	18*	6	-14	2	0	1	29*
Cc1ccc(S(=O)(=O)N2CCC(C)CC2)c([N+](=O)[O-])c1	48*	-5	4	-1	0	-1	60*
O=C(NCCN1CCC(n2c(=O)[nH]c3ccccc32)CC1)c1c(F)cccc1F	x	9	-12	x	2	x	x
COc1ccc(N(Cc2ccccc2)C(=O)CSc2nnc(Cn3nnc4ccccc43)o2)cc1	-1	0	18	-1	0	x	x
Cn1c(Cc2ccccc2)nc(=O)c2ccccc21	x	8	3	x	0	x	x
COc1ccc(N(CC(=O)N2CCCCC2)S(=O)(=O)c2ccccc2)c(OC)c1	71*	-3	-5	1	0	2	121*
COC(=O)c1cc(-c2ccc(S(=O)(=O)N3CCCCC3)cc2)c(C(F)(F)F)s1	16*	21	-5	0	0	-1	19*
CCCNC(=O)C1(C)CCN(Cc2cc(-c3ccccc3)on2)C1 (centres undefined)	x	7	-6	x	1	x	x

Source: PubChem BioAssay (The Scripps Research Institute Molecular Screening Center)
